# Results from ChEMBL document CHEMBL2062487, “Design, synthesis and evaluation of clinafloxacin triazole hybrids as a new type of antibacterial and antifungal agents” (2012).
# Key:
# Assay type in all cases: functional
# [1] = tested on: Shigella dysenteriae; assay: Antibacterial activity against Shigella dysenteriae by two fold broth dilution method
# Outline: (§1)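 Twofold broth dilution in 96-well microtest plates following NCCLS guidance. Endpoint is the MIC (µg/mL), the lowest concentration that inhibits growth. Clinafloxacin, chloramphenicol and fluconazole served as positive controls.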
# [2] = tested on: Pseudomonas aeruginosa; assay: Antibacterial activity against Pseudomonas aeruginosa by two fold broth dilution method
# Outline: (§2)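 MIC was determined by twofold broth dilution in microplates, following NCCLS recommendations. Clinafloxacin, chloramphenicol and fluconazole served as positive controls. Values are given in μg/mL.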
# [3] = tested on: Staphylococcus aureus; assay: Antibacterial activity against Staphylococcus aureus ATCC […] by two fold broth dilution method; outline: as §2
# [4] = tested on: Escherichia coli; assay: Antibacterial activity against Escherichia coli JM109 by two fold broth dilution method; outline: as §2
# [5] = tested on: Candida; assay: Antifungal activity against Candida mycoderma by two fold broth dilution method; outline: as §2
# [6] = tested on: Micrococcus luteus; assay: Antibacterial activity against Micrococcus luteus ATCC 4698 by two fold broth dilution method; conditions: NCTC 2665; outline: as §2
# [7] = tested on: Bacillus subtilis; assay: Antibacterial activity against Bacillus subtilis ATCC 6633 by two fold broth dilution method; outline: as §2
# [8] = tested on: Staphylococcus aureus; assay: Antibacterial activity against methicillin-resistant Staphylococcus aureus N 315 by two fold broth dilution method; conditions: N315; outline: as §1
# [9] = tested on: Candida albicans; assay: Antifungal activity against Candida albicans ATCC 76615 by two fold broth dilution method; outline: as §2
# [10] = Antibacterial activity against Bacillus proteus by two fold broth dilution method; outline: as §2
SMILES,MIC [1] [µg/mL],MIC [2] [µg/mL],MIC [3] [µg/mL],MIC [4] [µg/mL],MIC [5] [µg/mL],MIC [6] [µg/mL],MIC [7] [µg/mL],MIC [8] [µg/mL],MIC [9] [µg/mL],MIC [10] [µg/mL]
Cc1ccc(C(=O)Cn2cncn2)cc1,> 512,32,> 512,32,> 512,> 512,256,> 512,> 512,> 512
O=C(Cn1cncn1)c1ccc(Cl)cc1,512,512,512,> 512,> 512,> 512,> 512,512,512,512
O=C(Cn1cncn1)c1ccc(F)cc1,> 512,512,> 512,> 512,> 512,> 512,> 512,> 512,> 512,> 512
O=C(Cn1cncn1)c1ccc(Cl)c(Cl)c1,512,128,256,32,512,512,512,> 512,> 512,256
O=C(Cn1cncn1)c1ccc(F)c(F)c1,512,256,> 512,64,512,512,512,> 512,> 512,> 512
O=C(Cn1cncn1)c1ccc(Cl)cc1Cl,512,256,> 512,128,> 512,> 512,512,> 512,512,512
O=C(Cn1cncn1)c1ccc(F)cc1F,512,256,512,32,> 512,512,512,> 512,512,512
Fc1ccc(C2(Cn3cncn3)CO2)c(F)c1 (racemic),32,16,256,32,8,32,16,128,64,32
Clc1ccc(C2(Cn3cncn3)CO2)cc1 (racemic),32,32,64,32,32,32,16,256,32,16
Fc1ccc(C2(Cn3cncn3)CO2)cc1 (racemic),64,128,256,128,8,8,8,128,64,128
Clc1ccc(C2(Cn3cncn3)CO2)cc1Cl (racemic),64,128,128,128,16,16,16,256,64,32
Fc1ccc(C2(Cn3cncn3)CO2)cc1F (racemic),64,64,256,128,8,8,32,256,128,64
Clc1ccc(C2(Cn3cncn3)CO2)c(Cl)c1 (racemic),64,128,256,256,16,32,32,256,32,64
Cc1ccc(C(O)(CNC2CCN(c3c(F)cc4c(=O)c(C(=O)O)cn(C5CC5)c4c3Cl)C2)Cn2cncn2)cc1 (racemic),0.5,0.5,2,1,0.5,2,0.5,0.25,0.5,0.5
O=C(O)c1cn(C2CC2)c2c(Cl)c(N3CCC(NCC(O)(Cn4cncn4)c4ccc(Cl)cc4)C3)c(F)cc2c1=O (racemic),> 512,> 512,> 512,32,> 512,> 512,> 512,> 512,> 512,512
O=C(O)c1cn(C2CC2)c2c(Cl)c(N3CCC(NCC(O)(Cn4cncn4)c4ccc(F)cc4)C3)c(F)cc2c1=O (racemic),0.5,0.5,2,1,0.5,0.5,1,2,1,0.5
O=C(O)c1cn(C2CC2)c2c(Cl)c(N3CCC(NCC(O)(Cn4cncn4)c4ccc(Cl)c(Cl)c4)C3)c(F)cc2c1=O (racemic),0.5,0.5,8,4,0.5,0.5,32,0.25,2,0.25
O=C(O)c1cn(C2CC2)c2c(Cl)c(N3CCC(NCC(O)(Cn4cncn4)c4ccc(F)c(F)c4)C3)c(F)cc2c1=O (racemic),0.5,0.5,0.5,1,0.5,0.5,0.5,0.5,0.5,0.5
O=C(O)c1cn(C2CC2)c2c(Cl)c(N3CCC(NCC(O)(Cn4cncn4)c4ccc(Cl)cc4Cl)C3)c(F)cc2c1=O (racemic),0.5,2,4,4,0.5,0.5,32,4,4,1
O=C(N[C@H](CO)[C@H](O)c1ccc([N+](=O)[O-])cc1)C(Cl)Cl [CHLORAMPHENICOL],32,32,16,32,> 512,8,32,16,> 512,32
NC1CCN(c2c(F)cc3c(=O)c(C(=O)O)cn(C4CC4)c3c2Cl)C1 (stereo not given) [CLINAFLOXACIN],1,0.5,0.5,0.5,> 512,0.5,0.5,1,> 512,0.5
